Experiments:
MRC5 [1] = assay: Cytotoxic activity of compound against uninfected MRC5 cells; type: functional; conditions: Homo sapiens
In short: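 Uninfected MRC5 monolayers given the same six compound concentrations in triplicate and incubated 5 days. Minimum cytotoxic dose estimated by microscopic examination.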

Homo sapiens [2] = species on record: Homo sapiens; assay: Cytotoxic activity of compound against uninfected 2.2.15 cells.; type: functional; conditions: HepG2 2.2.15
In short: (§1)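 Growing cultures of 2.2.15 cells, used for both antiviral effect and cytotoxicity. IC50 and CC50 each come from five compound concentrations encompassing the value. Data are means of four replicate samples.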

MOLT-4 [3] = assay: Cytotoxic activity of compound against growing cultures of human leukemic T-cell lines Molt-4; type: functional
In short: (§2)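 Growing cultures of the human leukemic line (T-cell CEM or Molt 4; B-cell IM-9). CC50 taken from five compound concentrations spanning the CC50. Data are means of three replicate samples.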

IM-9 [4] = assay: Cytotoxic activity of compound against growing cultures of human leukemicB-cell line IM-9; type: functional; in short: as §2
Homo sapiens [5] = species on record: Homo sapiens; assay: Inhibitory activity of compound against hepatitis B virus (HBV) in growing cultures of 2.2.15 cells; type: functional, cell-based; conditions: HepG2 2.2.15; in short: as §1
MRC5 [6] = assay: Inhibitory activity of compound against human cytomegalovirus (HCMV) strain AD169 in monolayers of MRC5 cells; type: functional, cell-based
In short: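 MRC5 human embryonic lung monolayers infected with HCMV AD169 at ca. 0.01 infectious particles/cell. Compound added at six concentrations, each in triplicate, then incubated 5 days. IC50 estimated from well HCMV DNA measured by blotting and quantitative specific DNA hybridization. Reported value is the mean of at least two determinations done at different times.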

CCRF-CEM [7] = assay: Cytotoxic activity of compound against growing cultures of human leukemic T-cell lines CEM; type: functional; in short: as §2
CCRF-CEM [8] = assay: Cytotoxic activity of compound against growing cultures of human leukemic T-cell lines CEM at 100 uM; type: functional
IM-9 [9] = assay: Cytotoxic activity of compound against growing cultures of human leukemicB-cell line IM-9 at 100 uM; type: functional
MOLT-4 [10] = assay: Cytotoxic activity of compound against growing cultures of human leukemic T-cell lines Molt-4 at 100 uM; type: functional
MOLT-4 [11] = assay: Cytotoxic activity of compound against growing cultures of human leukemic T-cell lines Molt-4 100 uM; type: functional
CCRF-CEM [12] = assay: Cytotoxic activity of compound against growing cultures of human leukemic T-cell lines CEM 100 uM; type: functional

Compound	CC50 (MRC5 [1]) [µM]	CC50 (Homo sapiens [2]) [µM]	CC50 (MOLT-4 [3]) [µM]	CC50 (IM-9 [4]) [µM]	IC50 (Homo sapiens [5]) [µM]	IC50 (MRC5 [6]) [µM]	CC50 (CCRF-CEM [7]) [µM]	Control (CCRF-CEM [8]) [%]	Control (IM-9 [9]) [%]	Control (MOLT-4 [10]) [%]	CC50 (MOLT-4 [11]) [µM]	CC50 (IM-9 [9]) [µM]	CC50 (CCRF-CEM [12]) [µM]
Nc1nc(O)c2ncn(C3CC(O)C(CO)S3)c2n1 (stereo unspecified)	2	13	14	4	0.002	0.06	9						
Nc1nc(N2CCCCC2)c2ncn(C3CC(O)C(CO)S3)c2n1 (stereo unspecified)	> 200	> 200			4	6		80	88	77			
Nc1nc(OCC2CC2)c2ncn(C3CC(O)C(CO)S3)c2n1 (stereo unspecified)	> 20	> 0.2	13	61	0.035	0.6	41						
Nc1nc(N2CCCC2)c2ncn(C3CC(O)C(CO)S3)c2n1 (stereo unspecified)	> 200	> 200			0.85	10		71	99	112			
CN(c1nc(N)nc2c1ncn2C1CC(O)C(CO)S1)C1CC1 (stereo unspecified)	> 20	101	100		0.3	2		58	72				
CCCNc1nc(N)nc2c1ncn2C1CC(O)C(CO)S1 (stereo unspecified)	> 50	> 0.2			0.061	2		68	92	52			
Nc1nc(NC2CC2)c2ncn(C3CC(O)C(CO)S3)c2n1 (stereo unspecified)	15	77			0.0072	0.2		68	78	11			
CC(C)Nc1nc(N)nc2c1ncn2C1CC(O)C(CO)S1 (stereo unspecified)	> 100	> 200			0.3	4		80	90	77			
CSc1nc(N)nc2c1ncn2C1CC(O)C(CO)S1 (stereo unspecified)	> 20	> 200			0.45	2		78	88	73			
Nc1nc(Cl)c2ncn(C3CC(O)C(CO)S3)c2n1 (stereo unspecified)	2	> 0.2			0.001	0.1					3.8	42	10
C=CCNc1nc(N)nc2c1ncn2C1CC(O)C(CO)S1 (stereo unspecified)	> 200	> 0.2	40		0.058	1.5	60		67				
COc1nc(N)nc2c1ncn2C1CC(O)C(CO)S1 (stereo unspecified)	> 5	14	2	5	0.0025	0.062	8						
CCN(C)c1nc(N)nc2c1ncn2C1CC(O)C(CO)S1 (stereo unspecified)	> 20	> 200			0.19	2		69	85	77			

— ChEMBL document CHEMBL1129667, “Synthesis and antiviral activity of 2'-deoxy-4'-thio purine nucleosides” (J Med Chem, 1996)
